Ki and EC50 data for ten compounds are collected here from ChEMBL document CHEMBL1149144, “Structure-based design of potent retinoid X receptor alpha agonists” (J Med Chem, 2004).

A value given as a limit tells only on which side of the number the result lay.

Assay [1] has as its target T1, Retinoic acid receptor RXR-alpha (Homo sapiens, UniProt P19793).
T1 sequence (P19793 whole entry): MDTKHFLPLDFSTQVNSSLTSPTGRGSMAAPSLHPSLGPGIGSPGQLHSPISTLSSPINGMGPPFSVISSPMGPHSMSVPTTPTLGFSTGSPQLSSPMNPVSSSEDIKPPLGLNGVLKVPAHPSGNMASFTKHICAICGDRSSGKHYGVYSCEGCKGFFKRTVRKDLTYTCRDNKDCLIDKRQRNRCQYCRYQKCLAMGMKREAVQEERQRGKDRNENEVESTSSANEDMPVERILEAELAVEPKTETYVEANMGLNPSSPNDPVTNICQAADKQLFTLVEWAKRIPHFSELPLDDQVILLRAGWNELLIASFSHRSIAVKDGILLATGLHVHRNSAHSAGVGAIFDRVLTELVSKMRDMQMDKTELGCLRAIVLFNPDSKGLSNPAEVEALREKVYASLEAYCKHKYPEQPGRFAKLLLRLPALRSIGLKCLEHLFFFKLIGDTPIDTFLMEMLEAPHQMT
Briefly: Binding affinity for retinoid X receptor alpha (RXRalpha), using 9-cis-[3H]-retinoic acid. In outline:
(§1)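 Scintillation proximity binding assay; Ki from competition of 2.5 nM 9-cis-RA at RXRα and RARα, with test compound up to 10 µM.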

Assay [2] addresses T2, Retinoic acid receptor alpha (Homo sapiens, UniProt P10276).
T2 sequence (P10276 whole entry): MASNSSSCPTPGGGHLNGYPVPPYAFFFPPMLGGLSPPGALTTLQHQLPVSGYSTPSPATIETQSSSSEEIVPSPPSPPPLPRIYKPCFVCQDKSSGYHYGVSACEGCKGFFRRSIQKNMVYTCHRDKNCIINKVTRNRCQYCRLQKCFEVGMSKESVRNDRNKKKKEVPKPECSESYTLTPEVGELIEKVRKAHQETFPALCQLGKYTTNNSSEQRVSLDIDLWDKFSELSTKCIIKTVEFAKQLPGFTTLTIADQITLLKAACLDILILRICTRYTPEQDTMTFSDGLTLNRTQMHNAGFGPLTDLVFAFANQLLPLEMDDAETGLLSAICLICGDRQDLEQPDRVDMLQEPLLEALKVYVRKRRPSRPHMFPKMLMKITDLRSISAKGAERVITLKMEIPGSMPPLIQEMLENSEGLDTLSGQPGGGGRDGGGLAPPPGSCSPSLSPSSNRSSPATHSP
Briefly: Effective concentration for Retinoic acid receptor alpha activity in CV-1 cells. The format is functional, cell-based. In outline:
(§2)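 CV-1 monkey kidney cells transiently transfected with a full-length hRXRα expression vector (RXRα) or a GAL4-hRARα vector (RARα), each with an RXRα- or RARα-responsive reporter gene construct. Top concentration 10 µM; EC50 calculated from the reporter response.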

For assay [3], the target named is T1, Retinoic acid receptor RXR-alpha. The experiment in a line: Effective concentration for Retinoid X receptor alpha activity in CV-1 cells. It is filed as functional, cell-based. Put shortly:
as §2

Assay [4] has as its target T2, Retinoic acid receptor alpha. The experiment in a line: Binding affinity for retinoic acid receptor alpha (RARalpha), using 9-cis-[3H]-retinoic acid. Put shortly: as §1
Assay [5] has as its target T1, Retinoic acid receptor RXR-alpha. Briefly: Effective concentration for Retinoid X receptor alpha activity in CV-1 cells; Partial agonist. It is filed as functional, cell-based. Put shortly:
as §2

Compound `O=C1NC(=O)/C(=C/c2ccc(-c3cccc(C(F)(F)F)c3)o2)S1` had a Ki in assay [1] of 7400 nM.

Regarding `CC(=CC(=O)O)c1cc2c(o1)CCCC2c1ccc2c(c1)C(C)(C)CCC2(C)C` (stereo not drawn), the concentration for a half-maximal effect (EC50) is more than 10000 nM in assay [2] and 60 nM in assay [3]. The results for the Ki in assay [1] and in assay [4] were 63 nM and more than 1000 nM, respectively.

With `CC1(C)CCC(C)(C)c2cc(C3CCCc4oc(/C=C/C(=O)O)cc43)ccc21` (stereo in doubt), the EC50 in assay [2] is more than 10000 nM; in assay [3], 5 nM. Moreover, the values for the Ki in assay [1] and in assay [4] were 5 nM and more than 1000 nM, respectively.

With `CC1(C)CCC(C)(C)c2cc(C3CCCc4oc(/C=C/C(=O)O)nc43)ccc21` (stereo not drawn), in assay [3], the midpoint of the response, the EC50, lay at 42 nM. The Ki is 158 nM in assay [1] and more than 1000 nM in assay [4].

With `CN1Cc2oc(/C=C/C(=O)O)cc2C(c2ccc3c(c2)C(C)(C)CCC3(C)C)C1` (stereo not drawn), the response in assay [3] was half-maximal at 70 nM (EC50). Moreover, the Ki in assay [1] was 79 nM; in assay [4] it was more than 1000 nM.

Take `Cc1cc2c(cc1C1CCCc3oc(/C=C/C(=O)O)cc31)C(C)(C)CCC2(C)C` (stereo not drawn): the EC50 was more than 10000 nM in assay [2] and 29 nM in assay [3]. In addition, the Ki was 40 nM in assay [1] and more than 1000 nM in assay [4].

For the compound `CC1(C)CCC(C)(C)c2cc(-c3ccc(/C=C/C(=O)O)o3)ccc21`, the Ki in assay [1] is more than 1000 nM; in assay [4] it was 93 nM.

In the case of `CC1(C)CCC(C)(C)c2cc(C3CCCc4sc(/C=C/C(=O)O)cc43)ccc21` (stereo not drawn), the EC50 in assay [2] was more than 10000 nM; in assay [3] it was 20 nM. The Ki in assay [1] is 40 nM; in assay [4], more than 1000 nM.

`CC1(C)CCC(C)(C)c2cc(C3CCCc4oc(/C=C/C(=O)O)cc43)ccc21` (single isomer, unassigned): the results for the EC50 in assay [2] and in assay [3] were more than 10000 nM and 40 nM, respectively. Moreover, the Ki in assay [1] was 200 nM; in assay [4] it was more than 1000 nM.

With `CCCOc1cc2c(cc1C1CCCc3oc(/C=C/C(=O)O)cc31)C(C)(C)CCC2(C)C` (stereo not drawn), the EC50 in assay [2] was more than 10000 nM; in assay [5], 137 nM. In addition, the results for the Ki in assay [1] and in assay [4] were 100 nM and more than 1000 nM, respectively.
